Assay results reported in publication PMC4377161 (Molecular cancer therapeutics, 2014).
“Also recorded” adds a separate entry of the source.

What was measured:
[1] = tested on: UACC 903 and 1205 Lu cells; assay: Cell cycle analysis, propidium iodide FACS; format: cell-based, human; conditions: 24 hours leelamine treatment, propidium iodide stained UACC 903 and 1205 Lu cells
[2] = tested on: MiA PaCa-2; assay: MTS cell viability, MiA PaCa-2 pancreas cancer; format: cell-based; conditions: read-out: IC50, Other cancer types, 24 h
Summary of the method: (§1)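 Cells kept in DMEM with 1% Glutamax and 10% FBS at 37°C, 5% CO2. Seeded at 5×10^3 cells/well in 96-well plates and grown before treatment. Treated with DMSO vehicle or 0.62 to 40 µmol/L test compound for 24, 48 or 72 h. Viability read by MTS. IC50 per cell line derived from three independent experiments by curve fitting.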

[3] = tested on: UACC 903 tumors; assay: Size and time matched tumors, Ki-67 immunohistochemistry; format: in vivo, nude mice; conditions: day 11, UACC 903 tumors, 7.5 mg/kg i.p. daily from day 6
Summary of the method: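 Nude mice injected s.c. with 2.5×10^6 UACC 903 cells. From day 6, dosed i.p. daily to day 15 with DMSO vehicle or 7.5 mg/kg test compound. Size- and time-matched tumors harvested at days 11, 13 and 15 and immunostained with mouse anti-human Ki-67. Positive cells scored as % of total cells, ≥6 tumors, 4–6 fields each.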

[4] = tested on: PC-3; assay: MTS cell viability, PC-3 prostate cancer; format: cell-based; conditions: read-out: IC50, Other cancer types, 24 h
Summary of the method: as §1

[5] = tested on: melanoma cells; assay: MTS cell viability, melanoma cell lines; format: cell-based, human
Summary of the method: (§2)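 Melanoma lines (WM35, SbCl2, WM115, WM278.1, SK-MEL-24, 1205 Lu, UACC 903) and normal cells (FOM103 melanocytes, FF2441 fibroblasts, foreskin keratinocytes) seeded at 5×10^3 cells/well in 96-well plates. Exposed to DMSO vehicle or 0.62–40 µmol/L test compound for 24, 48 or 72 h, then MTS read. IC50 from three independent experiments per line, averaged across each group.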

[6] = tested on: pStat3 (Tyr705); assay: Western blot of size and time matched tumor lysates, pStat3; format: in vivo, nude mice; conditions: days 11, 13 and 15, 7.5 mg/kg i.p. daily from day 6, versus DMSO
Summary of the method: (§3)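 Same size- and time-matched UACC 903 s.c. tumors in nude mice: 7.5 mg/kg test compound or DMSO vehicle given i.p. daily from day 6. Lysates from tumors harvested at days 11, 13 and 15 immunoblotted for pAkt (Ser473) or pStat3 (Tyr705), compared with vehicle-treated tumors.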

[7] = tested on: HT-1080; assay: MTS cell viability, HT-1080 fibrosarcoma; format: cell-based; conditions: read-out: IC50, Other cancer types, 24 h
Summary of the method: as §1

[8] = tested on: HCT-116; assay: MTS cell viability, HCT-116 colon cancer; format: cell-based; conditions: read-out: IC50, Other cancer types, 24 h
Summary of the method: as §1

[9] = tested on: A-549; assay: MTS cell viability, A-549 lung cancer; format: cell-based; conditions: read-out: IC50, Other cancer types, 24 h
Summary of the method: as §1

[10] = tested on: MCF-7; assay: MTS cell viability, MCF-7 breast cancer; format: cell-based; conditions: read-out: IC50, Other cancer types, 24 h
Summary of the method: as §1

[11] = tested on: cannabinoid receptor CB1; conditions: cited from earlier work
[12] = tested on: normal cells; assay: MTS cell viability, normal cells; format: cell-based, human; conditions: read-out: average IC50, normal cells; average over normal cells
Summary of the method: as §2

[13] = tested on: MDA-MB-231; assay: MTS cell viability, MDA-MB-231 breast cancer; format: cell-based; conditions: read-out: IC50, Other cancer types, 24 h
Summary of the method: as §1

[14] = tested on: preexisting xenografted melanoma tumors; assay: Xenograft tumor growth and body weight, UACC 903 or 1205 Lu; format: in vivo, Athymic Nude-Foxn1nu mice
Summary of the method: (§4)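 Female Athymic Nude-Foxn1nu mice, 3–4 weeks old, injected s.c. above both rib cages with 1×10^6 UACC 903 or 1205 Lu cells in 0.2 mL DMEM with 10% FBS and 1% Glutamax. At day 6, with 50–75 mm3 tumors, mice randomized (5 mice/group, 2 tumors/mouse). Dosed i.p. daily for 3–4 weeks with DMSO vehicle or […] test compound, depending on cell line. Tumor size and body weight measured every 2 days.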

[15] = tested on: UACC 903 melanoma cells; assay: Natural product library NPL-480 primary screen, MTS; format: cell-based, human; conditions: 5 µmol/L, 24 hours, UACC 903, MTS
Summary of the method: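 UACC 903 cells plated at 5×10^3 per well in 96-well plates for 24 h. Each library compound, from 10 mM DMSO stocks, added at 5 µmol/L final for 24 h. Viability read by MTS. Screen run three times and averaged.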

[16] = tested on: 1205 Lu xenografted melanoma tumors; assay: Xenograft tumor growth, 1205 Lu; format: in vivo, Athymic Nude-Foxn1nu mice; conditions: 1205 Lu xenograft, 5–7.5 mg/kg i.p. daily, versus DMSO vehicle control
Summary of the method: as §4

[17] = tested on: LNCap; assay: MTS cell viability, LNCap prostate cancer; format: cell-based; conditions: read-out: IC50, Other cancer types, 24 h
Summary of the method: as §1

[18] = tested on: G-protein activity; conditions: cited from earlier work
[19] = tested on: PI3K/Akt pathway; assay: Western blot of pathway signaling, PI3K/Akt; format: cell-based, human; conditions: 3 to 6 µmol/L for 3 to 24 hours, UACC 903 and 1205 Lu
Summary of the method: (§5)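 1.5×10^6 melanoma cells plated in 100 mm dishes. After 48 h, treated with 3–6 µmol/L test compound for 3 to 24 h, then lysed in RIPA and immunoblotted with ECL detection; α-enolase as loading control. Probes: MAPK, phospho-Erk1/2 (Thr202/Tyr204) and total Erk1/2; PI3K/Akt, phospho-Akt (Ser473), total Akt, phospho-PRAS40 (Thr246), phospho-p70S6K (Thr389); STAT3, phospho-Stat3 (Tyr705), total Stat3.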

[20] = tested on: MAPK pathway; assay: Western blot of pathway signaling, MAPK; format: cell-based, human; conditions: 3 to 6 µmol/L for 3 to 24 hours, UACC 903 and 1205 Lu
Summary of the method: as §5

[21] = tested on: pAkt (Ser473); assay: Western blot of size and time matched tumor lysates, pAkt; format: in vivo, nude mice; conditions: days 11, 13 and 15, 7.5 mg/kg i.p. daily from day 6, versus DMSO
Summary of the method: as §3

[22] = Toxicity assessment; format: in vivo; conditions: Swiss Webster mice; for blood markers of major organ function (ALP, ALT, AST, CK, CREA, GLU): 10 mg/kg i.p. daily
Summary of the method: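 Swiss Webster mice (n=5) given 5 or 10 mg/kg test compound i.p. daily for 22 days and weighed daily. At termination, blood taken by cardiac puncture into lithium heparin serum separator tubes for ALP, ALT, AST, CK, creatinine and glucose. On day 22 liver, spleen, kidney, intestine, lung and heart were formalin-fixed, paraffin-embedded, H&E stained and examined microscopically.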

[23] = tested on: UACC 903 and 1205 Lu cells; assay: Apo-ONE caspase-3/7 apoptosis assay; format: cell-based, human; conditions: longer exposure
[24] = tested on: SW-480; assay: MTS cell viability, SW-480 colon cancer; format: cell-based; conditions: read-out: IC50, Other cancer types, 24 h
Summary of the method: as §1

[25] = tested on: UACC 903 xenografted melanoma tumors; assay: Xenograft tumor growth, UACC 903; format: in vivo, Athymic Nude-Foxn1nu mice; conditions: UACC 903 xenograft, 5–7.5 mg/kg i.p. daily, versus DMSO vehicle control
Summary of the method: as §4

[26] = tested on: HT-29; assay: MTS cell viability, HT-29 colon cancer; format: cell-based; conditions: read-out: IC50, Other cancer types, 24 h
Summary of the method: as §1

[27] = tested on: STAT3 pathway; assay: Western blot of pathway signaling, STAT3; format: cell-based, human; conditions: UACC 903 and 1205 Lu
Summary of the method: as §5

[28] = tested on: mutant V600EB-Raf melanoma; conditions: cited from earlier work

CC(C)c1ccc2c(c1)CC[C@H]1[C@](C)(CN)CCC[C@]21C [leelamine, Dehydroabietylamine]
cell cycle distribution [1]: increase in the sub-G0/G1 and G0/G1 cell populations, with a corresponding decrease in the S-phase population | IC50 [2]: 4.69 ± 0.37 µM | reduction in proliferating cells (Ki-67) [3]: 50% | IC50 [4]: 5.41 ± 2.6 µM | fold more effective at inhibiting cultured melanoma cell survival than normal cells ([5]; melanoma cells versus normal cells, average): 4.5 fold | IC50 ([5]; read-out: average IC50, cultured melanoma cells, average over melanoma cells): 2 µM | pStat3 (Tyr705) in tumor lysates [6]: decreased; also recorded: inhibition | IC50 [7]: 4.01 ± 0.27 µM | IC50 [8]: 4.8 ± 0.5 µM | IC50 [9]: 8.81 ± 0.82 µM | IC50 [10]: 7.12 ± 1.3 µM | binding to the cannabinoid receptor CB1 [11]: weakly binding | IC50 [12]: 9.3 µM | IC50 [13]: 5.82 ± 0.87 µM | inhibition of growth of preexisting xenografted melanoma tumors, average ([14]; average of UACC 903 and 1205 Lu xenografts, i.p. daily for 3 to 4 weeks): 60% | animal body weight ([14]; xenograft-bearing nude mice, leelamine i.p. daily versus DMSO control): no significant differences | decrease in cell viability [15]: approximately 95% | reduction of tumor volume [16]: 57% | IC50 [17]: 10.9 ± 0.23 µM | stimulation of G-protein activity [18]: not stimulating | signaling through PI3K pathway [19]: Decreased signaling | signaling through MAPK pathway [20]: Decreased signaling | active pAkt (Ser473) in tumor lysates [21]: decreased; also recorded: inhibition | blood markers of major organ function (ALP, ALT, AST, CK, CREA, GLU) ([22]; after 22 days, 10 mg/kg): No significant differences; also recorded: negligible toxicity | blood markers of major organ function (ALP, ALT, AST, CK, CREA, GLU) ([22]; after 22 days, listed as Leelamine, 10 mg/kg): without affecting | histological examination of H&E stained vital organ sections (cellular morphology or overall structure) ([22]; 10 mg/kg, after 22 days, liver, spleen, kidney, intestine, lung, heart, 10 mg/kg): no change; also recorded: no differences | body weights ([22]; 5 or 10 mg/kg i.p. daily, 22 days): No significant difference | increase in apoptosis [23]: 600% | IC50 [24]: 1.55 ± 0.33 µM | reduction of tumor volume [25]: 61% | IC50 [26]: 5.95 ± 1.23 µM | signaling through STAT3 pathway ([27]; 3 to 6 µmol/L for 3 to 24 hours): Decreased signaling | time from which inhibition of STAT3 pathway occurred ([27]; 3 to 6 µmol/L): ≥ 12 h

CCCS(=O)(=O)Nc1ccc(F)c(C(=O)c2c[nH]c3ncc(-c4ccc(Cl)cc4)cc23)c1F [Zelboraf]
progression-free survival [28]: 6.2 months | partial or complete anti-tumor response rate ([28]; patients having mutant V600EB-Raf, first 2-month treatment cycle): approximately 80%
